Structures are written as SMILES. Some results are limits rather than exact numbers.

Our source for the Emax and DC50 values is ChEMBL document CHEMBL6153131, “Rational Design and Optimization of a Potent IDO1 Proteolysis Targeting Chimera (PROTAC)” (J Med Chem, 2025).

Experiment [1] has as its target T1, Protein cereblon/Indoleamine 2,3-dioxygenase 1 (Homo sapiens, UniProt P14902+Q96SW2). The experiment can be described thus: PROTAC activity at CRBN/N-terminal HiBiT-tagged IDO1 (unknown origin) transfected in human U87 cells assessed as induction of IDO1 degradation by measuring maximum efficacy pretreated with IFN-gamma for 24 hrs followed by compound addition and measured after 24 hrs by Nano-Glo HiBiT assay relative to control. The experiment is classed as cell-based. Summed up:
(§1)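 U87 cells carrying HiBiT knocked in by CRISPR/Cas9 at the IDO1 N-terminus, treated for 24 h. Degradation read as loss of luminescence. DC50 fitted from the lowest concentration up to maximal degradation, excluding hook-effect points; triplicate mean ± SD.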
Target sequence in this assay (P14902 whole entry, looked up): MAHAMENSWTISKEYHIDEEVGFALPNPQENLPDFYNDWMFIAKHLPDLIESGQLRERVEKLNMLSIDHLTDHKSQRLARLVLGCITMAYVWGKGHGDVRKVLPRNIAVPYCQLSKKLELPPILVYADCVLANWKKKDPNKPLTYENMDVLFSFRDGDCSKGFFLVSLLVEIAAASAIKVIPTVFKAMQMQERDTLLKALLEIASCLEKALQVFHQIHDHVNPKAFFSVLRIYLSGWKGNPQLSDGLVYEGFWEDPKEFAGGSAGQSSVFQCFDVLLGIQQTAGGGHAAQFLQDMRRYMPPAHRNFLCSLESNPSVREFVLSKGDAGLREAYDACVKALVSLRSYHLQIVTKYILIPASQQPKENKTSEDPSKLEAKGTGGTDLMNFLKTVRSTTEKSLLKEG
Target sequence in this assay (Q96SW2 whole entry, looked up): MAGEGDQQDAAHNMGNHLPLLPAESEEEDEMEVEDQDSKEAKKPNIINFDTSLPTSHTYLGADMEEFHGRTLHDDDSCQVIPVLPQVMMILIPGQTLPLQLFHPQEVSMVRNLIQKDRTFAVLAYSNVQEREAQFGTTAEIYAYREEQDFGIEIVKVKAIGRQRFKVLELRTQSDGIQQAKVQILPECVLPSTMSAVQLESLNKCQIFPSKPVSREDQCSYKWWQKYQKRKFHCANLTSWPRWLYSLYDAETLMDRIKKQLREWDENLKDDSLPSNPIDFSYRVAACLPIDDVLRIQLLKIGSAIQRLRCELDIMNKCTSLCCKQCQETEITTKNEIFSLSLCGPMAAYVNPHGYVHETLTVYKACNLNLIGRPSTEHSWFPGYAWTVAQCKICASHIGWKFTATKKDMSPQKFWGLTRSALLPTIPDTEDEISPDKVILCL

In experiment [2] the target is T1, Protein cereblon/Indoleamine 2,3-dioxygenase 1. The experiment can be described thus: PROTAC activity at CRBN/N-terminal HiBiT-tagged IDO1 (unknown origin) transfected in human U87 cells assessed as induction of IDO1 degradation pretreated with IFN-gamma for 24 hrs followed by compound addition and measured after 24 hrs by Nano-Glo HiBiT assay. It is filed as cell-based. The method, boiled down: as §1
Target sequence in this assay (P14902 whole entry): as the sequence (P14902 whole entry, looked up) above
Target sequence in this assay (Q96SW2 whole entry): as the sequence (Q96SW2 whole entry, looked up) above

For `C[C@@H](C(=O)Nc1ccc(Cl)c(OC2CCN(C(=O)CCOCCN3CCN(c4cccc5c4C(=O)N(C4CCC(=O)NC4=O)C5=O)CC3)CC2)c1)[C@H]1CC[C@@H](c2ccnc3ccc(F)cc32)CC1` (stereo partly drawn), the Emax in experiment [1] was < 10%. Besides, the DC50 in experiment [2] was > 10 µM.
In the same order, the values of `C[C@@H](C(=O)Nc1ccc(Cl)c(OC2CCN(C(=O)CCOCCOCCNc3cccc4c3C(=O)N(C3CCC(=O)NC3=O)C4=O)CC2)c1)[C@H]1CC[C@@H](c2ccnc3ccc(F)cc32)CC1` (stereo partly drawn) are < 10% and > 10 µM.
In the same order, the values of `C[C@@H](C(=O)Nc1ccc(OC2CCN(C(=O)CCOCCOCCNc3ccc4c(c3)C(=O)N(C3CCC(=O)NC3=O)C4=O)CC2)cc1)[C@H]1CC[C@@H](c2ccnc3ccc(F)cc32)CC1` (stereo partly drawn) are < 10% and > 10 µM.
For `C[C@@H](C(=O)Nc1cccc(OC2CCN(C(=O)CCN3CCN(c4ccc5c(c4)C(=O)N(C4CCC(=O)NC4=O)C5=O)CC3)CC2)c1)[C@H]1CC[C@@H](c2ccnc3ccc(F)cc32)CC1` (stereo partly drawn), the Emax in experiment [1] is < 10%. For the same compound, the DC50 in experiment [2] was > 10 µM.
Regarding `C[C@@H](C(=O)Nc1ccc(Cl)c(OC2CCN(C(=O)CCOCCN3CCN(c4ccc5c(c4)C(=O)N(C4CCC(=O)NC4=O)C5=O)CC3)CC2)c1)[C@H]1CC[C@@H](c2ccnc3ccc(F)cc32)CC1` (stereo partly drawn), the Emax in experiment [1] was < 10%. In addition, the DC50 in experiment [2] is > 10 µM.
On to `C[C@@H](C(=O)Nc1ccc(OC2CCN(C(=O)CN3CCC(N4CCN(c5ccc6c(c5)C(=O)N(C5CCC(=O)NC5=O)C6=O)CC4)CC3)CC2)cc1)[C@H]1CC[C@@H](c2ccnc3ccc(F)cc32)CC1` (stereo partly drawn), for which, in experiment [1], the Emax came out at 21%. Besides, in experiment [2], the DC50 was determined as 0.034 µM.
In the same order, the values of `C[C@@H](C(=O)Nc1ccc(Cl)c(OC2CCN(C(=O)CN3CCC(CN4CCN(c5cccc6c5C(=O)N(C5CCC(=O)NC5=O)C6=O)CC4)CC3)CC2)c1)[C@H]1CC[C@@H](c2ccnc3ccc(F)cc32)CC1` (stereo partly drawn) are < 10% and > 10 µM.
Regarding `C[C@@H](C(=O)Nc1ccc(OC2CCN(C(=O)CCOCCN3CCN(c4cccc5c4C(=O)N(C4CCC(=O)NC4=O)C5=O)CC3)CC2)cc1)[C@H]1CC[C@@H](c2ccnc3ccc(F)cc32)CC1` (stereo partly drawn), the Emax in experiment [1] is < 10%. Further, the DC50 in experiment [2] was > 10 µM.
In the same order, the values of `C[C@@H](C(=O)Nc1ccc(OC2CCN(C(=O)CCOCCN3CCN(c4ccc5c(c4)C(=O)N(C4CCC(=O)NC4=O)C5=O)CC3)CC2)cc1)[C@H]1CC[C@@H](c2ccnc3ccc(F)cc32)CC1` (stereo partly drawn) are < 10% and > 10 µM.
In the same order, the values of `C[C@@H](C(=O)Nc1ccc(OC2CCN(C(=O)CN3CCC(CN4CCN(c5cccc6c5C(=O)N(C5CCC(=O)NC5=O)C6=O)CC4)CC3)CC2)cc1)[C@H]1CC[C@@H](c2ccnc3ccc(F)cc32)CC1` (stereo partly drawn) are < 10% and > 10 µM.
In the same order, the values of `C[C@@H](C(=O)Nc1ccc(Cl)c(OC2CCN(C(=O)CN3CCC(CN4CCN(c5ccc6c(c5)C(=O)N(C5CCC(=O)NC5=O)C6=O)CC4)CC3)CC2)c1)[C@H]1CC[C@@H](c2ccnc3ccc(F)cc32)CC1` (stereo partly drawn) are 48% and 0.008 µM.
Take `C[C@@H](C(=O)Nc1ccc(Cl)c(OC2CCN(C(=O)CCOCCOCCNc3ccc4c(c3)C(=O)N(C3CCC(=O)NC3=O)C4=O)CC2)c1)[C@H]1CC[C@@H](c2ccnc3ccc(F)cc32)CC1` (stereo partly drawn): in experiment [1], the Emax was < 10%. In experiment [2], the DC50 was > 10 µM.
In the same order, the values of `C[C@@H](C(=O)Nc1ccc(Cl)c(OC2CCN(C(=O)CN3CCC(N4CCN(c5ccc6c(c5)C(=O)N(C5CCC(=O)NC5=O)C6=O)CC4)CC3)CC2)c1)[C@H]1CC[C@@H](c2ccnc3ccc(F)cc32)CC1` (stereo partly drawn) are 51% and 0.007 µM.
In the same order, the values of `C[C@@H](C(=O)Nc1ccc(OC2CCN(C(=O)CN3CCC(CN4CCN(c5ccc6c(c5)C(=O)N(C5CCC(=O)NC5=O)C6=O)CC4)CC3)CC2)cc1)[C@H]1CC[C@@H](c2ccnc3ccc(F)cc32)CC1` (stereo partly drawn) are 26% and 0.34 µM.
